Measured values reported in ChEMBL document CHEMBL1828575, “Design, synthesis and antiproliferative activities of biarylolefins based on polyhydroxylated and carbohydrate scaffolds” (Eur J Med Chem, 2011).
Calls of active or inactive are those of the source. The rule behind the calls is not given here.

Tests used:
[1] = system: HL-60; test: Cytotoxicity against human HL60 cells at 10^-5 M after 72 hrs by MTS assay; assay type: functional; conditions: HL-60, 72 h, read-out: GI
Procedure, shortened: (§1)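 Cells grown in RPMI with 10% fetal calf serum, penicillin, streptomycin and fungizone under 5% CO₂. Plated in 96-well plates and dosed 24 h later with compound in DMSO (1% final DMSO; controls got DMSO alone). After 72 h, MTS was added for 3 h at 37 °C and A490 read. Inhibition = (1 − OD treated/OD control) × 100, in triplicate.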

[2] = system: MCF7; test: Cytotoxicity against human MCF7 cells at 10^-5 M after 72 hrs by MTS assay; assay type: functional; conditions: MCF7, 72 h, read-out: GI
[3] = Cytotoxicity against human MDA231 cells at 10^-6 M after 72 hrs by MTS assay; assay type: functional; conditions: MDA-MB-231, 72 h, read-out: GI
Procedure, shortened: (§2)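 Preliminary screen at 10^-5 and 10^-6 M. Cells were grown in RPMI with 10% fetal calf serum plus penicillin, streptomycin and fungizone under 5% CO₂, plated in 96-well plates, and dosed 24 h later from DMSO stocks (1% DMSO final, same in controls). After 72 h, MTS was added for 3 h at 37 °C and absorbance read at 490 nm. Inhibition was calculated as (1 − OD treated/OD control) × 100, in triplicate.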

[4] = system: HCT-15; test: Cytotoxicity against human HCT15 cells at 10^-6 M after 72 hrs by MTS assay; assay type: functional; conditions: HCT-15, 72 h, read-out: GI; procedure, shortened: as §1
[5] = system: HCT-15; test: Cytotoxicity against human HCT15 cells at 10^-5 M after 72 hrs by MTS assay; assay type: functional; conditions: HCT-15, 72 h, read-out: GI; procedure, shortened: as §1
[6] = system: MIA PaCa-2; test: Cytotoxicity against human MIAPaCa2 cells at 10^-6 M after 72 hrs by MTS assay; assay type: functional; conditions: MIA PaCa-2, 72 h, read-out: GI
[7] = system: A549; test: Cytotoxicity against human A549 cells at 10^-6 M after 72 hrs by MTS assay; assay type: functional; conditions: A549, 72 h, read-out: GI; procedure, shortened: as §1
[8] = system: OVCAR-8; test: Cytotoxicity against human OVCAR8 cells at 10^-6 M after 72 hrs by MTS assay; assay type: functional; conditions: OVCAR-8, 72 h, read-out: GI; procedure, shortened: as §2
[9] = Cytotoxicity against human HL60R cells at 10^-6 M after 72 hrs by MTS assay; assay type: functional; conditions: read-out: GI; procedure, shortened: as §1
[10] = Cytotoxicity against human HL60R cells at 10^-5 M after 72 hrs by MTS assay; assay type: functional, HL-60; conditions: read-out: GI; procedure, shortened: as §1
[11] = system: PC-3; test: Cytotoxicity against human PC3 cells at 10^-5 M after 72 hrs by MTS assay; assay type: functional; conditions: PC-3, 72 h, read-out: GI; procedure, shortened: as §2
[12] = system: HL-60; test: Cytotoxicity against human HL60 cells at 10^-6 M after 72 hrs by MTS assay; assay type: functional; conditions: HL-60, 72 h, read-out: GI; procedure, shortened: as §1
[13] = system: K562; test: Cytotoxicity against human K562 cells at 10^-5 M after 72 hrs by MTS assay; assay type: functional; conditions: K562, 72 h, read-out: GI; procedure, shortened: as §1
[14] = system: OVCAR-8; test: Cytotoxicity against human OVCAR8 cells at 10^-5 M after 72 hrs by MTS assay; assay type: functional; conditions: OVCAR-8, 72 h, read-out: GI; procedure, shortened: as §2
[15] = system: SK-OV-3; test: Cytotoxicity against human SKOV3 cells at 10^-6 M after 72 hrs by MTS assay; assay type: functional; conditions: SK-OV-3, 72 h, read-out: GI; procedure, shortened: as §2
[16] = system: HCT-116; test: Cytotoxicity against human HCT116 cells at 10^-6 M after 72 hrs by MTS assay; assay type: functional; conditions: HCT-116, 72 h, read-out: GI; procedure, shortened: as §1
[17] = system: MCF7; test: Cytotoxicity against human MCF7 cells at 10^-6 M after 72 hrs by MTS assay; assay type: functional; conditions: MCF7, 72 h, read-out: GI
[18] = system: HT-29; test: Cytotoxicity against human HT-29 cells at 10^-6 M after 72 hrs by MTS assay; assay type: functional; conditions: HT-29, 72 h, read-out: GI; procedure, shortened: as §1
[19] = system: SF-268; test: Cytotoxicity against human SF268 cells at 10^-6 M after 72 hrs by MTS assay; assay type: functional; conditions: SF-268, 72 h, read-out: GI; procedure, shortened: as §2
[20] = system: PC-3; test: Cytotoxicity against human PC3 cells at 10^-6 M after 72 hrs by MTS assay; assay type: functional; conditions: PC-3, 72 h, read-out: GI; procedure, shortened: as §2
[21] = system: HT-29; test: Cytotoxicity against human HT-29 cells at 10^-5 M after 72 hrs by MTS assay; assay type: functional; conditions: HT-29, 72 h, read-out: GI; procedure, shortened: as §1
[22] = system: HCT-116; test: Cytotoxicity against human HCT116 cells at 10^-5 M after 72 hrs by MTS assay; assay type: functional; conditions: HCT-116, 72 h, read-out: GI; procedure, shortened: as §1
[23] = Cytotoxicity against human MDA231 cells at 10^-5 M after 72 hrs by MTS assay; assay type: functional; conditions: MDA-MB-231, 72 h, read-out: GI; procedure, shortened: as §2
[24] = system: SK-OV-3; test: Cytotoxicity against human SKOV3 cells at 10^-5 M after 72 hrs by MTS assay; assay type: functional; conditions: SK-OV-3, 72 h, read-out: GI; procedure, shortened: as §2
[25] = system: MIA PaCa-2; test: Cytotoxicity against human MIAPaCa2 cells at 10^-5 M after 72 hrs by MTS assay; assay type: functional; conditions: MIA PaCa-2, 72 h, read-out: GI
[26] = system: A549; test: Cytotoxicity against human A549 cells at 10^-5 M after 72 hrs by MTS assay; assay type: functional; conditions: A549, 72 h, read-out: GI; procedure, shortened: as §1
[27] = system: K562; test: Cytotoxicity against human K562 cells at 10^-6 M after 72 hrs by MTS assay; assay type: functional; conditions: K562, 72 h, read-out: GI; procedure, shortened: as §1
[28] = system: SF-268; test: Cytotoxicity against human SF268 cells at 10^-5 M after 72 hrs by MTS assay; assay type: functional; conditions: SF-268, 72 h, read-out: GI; procedure, shortened: as §2
[29] = species: Ovis aries; test: Inhibition of sheep brain tubulin polymerization at 10 uM
Procedure, shortened: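 Microtubule protein from sheep brain, purified by two assembly/disassembly cycles (37 °C/0 °C), in 100 mM MES pH 6.6, 1 mM EGTA, 0.5 mM MgCl₂. Compounds in DMSO were tested at a single concentration, with incubation at 37 °C for 10 min and then 0 °C for 5 min before measuring assembly rate, following a modified Guénard protocol.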

SMILES	inhibition of growth at 10 µM [1]	inhibition of growth at 10 µM [2]	inhibition of growth at 1 µM [3]	inhibition of growth at 1 µM [4]	inhibition of growth at 10 µM [5]	inhibition of growth at 1 µM [6]	inhibition of growth at 1 µM [7]	inhibition of growth at 1 µM [8]	inhibition of growth at 1 µM [9]	inhibition of growth at 10 µM [10]	inhibition of growth at 10 µM [11]	inhibition of growth at 1 µM [12]	inhibition of growth at 10 µM [13]	inhibition of growth at 10 µM [14]	inhibition of growth at 1 µM [15]	inhibition of growth at 1 µM [16]	inhibition of growth at 1 µM [17]	inhibition of growth at 1 µM [18]	inhibition of growth at 1 µM [19]	inhibition of growth at 1 µM [20]	further results
COc1cc(/C(=C2\O[C@@H]([C@H]3COC(C)(C)O3)[C@H]3OC(C)(C)O[C@@H]23)c2cccc([N+](=O)[O-])c2)cc(OC)c1OC	22%	11%	0%	6%	5%	4%	10%	0%	13%	29%	0%	2%	9%	0%	15%	5%	7%	7%	12%	2%	inhibition of growth at 10 µM [21]: 0%; inhibition of growth at 10 µM [22]: 8%; inhibition of growth at 10 µM [23]: 16%; inhibition of growth at 10 µM [24]: 40%; inhibition of growth at 10 µM [25]: 0%; inhibition of growth at 10 µM [26]: 12%; inhibition of growth at 1 µM [27]: 8%; inhibition of growth at 10 µM [28]: 20%
COc1cc(C(=C(CO)CO)c2cc(OC)c(OC)c(OC)c2)cc(OC)c1OC	40%	31%	0%	8%	22%	0%	0%	0%	17%	0%	26%	17%	25%	0%	13%	6%	8%	0%	13%	18%	tubulin polymerization inhibition call (active/not active) [29]: inactive; inhibition of growth at 10 µM [21]: 0%; inhibition of growth at 10 µM [22]: 0%; inhibition of growth at 10 µM [23]: 42%; inhibition of growth at 10 µM [24]: 14%; inhibition of growth at 10 µM [25]: 0%; inhibition of growth at 10 µM [26]: 13%; inhibition of growth at 1 µM [27]: 4%; inhibition of growth at 10 µM [28]: 35%
COc1cc(C(=C(COC(C)=O)COC(C)=O)c2ccc3ccccc3c2)cc(OC)c1OC	82%	17%	0%	8%	65%	4%	3%	0%	19%	41%	62%	11%	83%	6%	12%	0%	10%	0%	17%	18%	tubulin polymerization inhibition call (active/not active) [29]: inactive; inhibition of growth at 10 µM [21]: 22%; inhibition of growth at 10 µM [22]: 20%; inhibition of growth at 10 µM [23]: 74%; inhibition of growth at 10 µM [24]: 46%; inhibition of growth at 10 µM [25]: 15%; inhibition of growth at 10 µM [26]: 45%; inhibition of growth at 1 µM [27]: 12%; inhibition of growth at 10 µM [28]: 81%
COc1cc(/C(=C2/O[C@@H]([C@H](O)CO)[C@H]3OC(C)(C)O[C@@H]23)c2cccc([N+](=O)[O-])c2)cc(OC)c1OC	10%	14%	0%	10%	6%	0%	8%	0%	6%	11%	23%	11%	18%	0%	10%	0%	4%	4%	17%	1%	inhibition of growth at 10 µM [21]: 4%; inhibition of growth at 10 µM [22]: 0%; inhibition of growth at 10 µM [23]: 0%; inhibition of growth at 10 µM [24]: 16%; inhibition of growth at 10 µM [25]: 0%; inhibition of growth at 10 µM [26]: 14%; inhibition of growth at 1 µM [27]: 0%; inhibition of growth at 10 µM [28]: 26%
